Sampled rows, rich in hits. Any-hit rate of the full collection: about 3.5%.
MrgX1 agonist = agonists of human MrgX1 receptor. MrgX1-HEK293 cells, Fluo-4 calcium fluorescence, agonist mode; stronger effect = higher value. Q96LB2. B-score at 10 µM. 310,000 compounds, 0.44% hits;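 active means calcium response B-score plate-corrected fluorescence ratio at least 3 library SD, with starting fluorescence B-score inside 5 SD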
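Assay system: MrgX1-expressing HEK293 cells / Amount: fifteen thousand cells per well / Doses: test compound in the initial addition of three / Timing: cells plated overnight, dye loaded 0.5 h 37 °C, 0.5 h room temperature / Technique: kinetic calcium dye fluorescence, Fluo-4 NW / Control set: positive and negative controls per plate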
RGS4 inh = inhibitors of human RGS4 | HEK293 M3R/RGS4 inducible, Fluo-4 calcium flux; stronger effect = higher value; triggered by carbachol at its EC20 | AID 463165 | P49798 | B-score at 10 µM | 310,000 compounds, 0.45% hits;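 active means B-score, a plate-corrected calcium signal, over three deviations above library mean, with baseline fluorescence within five deviations of library mean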;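 further: RGS4 expression induced by doxycycline in cells with stable M3 receptor; B-score is computed from the integrated fluorescence ratio over baseline after carbachol; higher B-score means a larger calcium signal and so more RGS4 inhibition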
Target sequence (P49798 whole entry, looked up): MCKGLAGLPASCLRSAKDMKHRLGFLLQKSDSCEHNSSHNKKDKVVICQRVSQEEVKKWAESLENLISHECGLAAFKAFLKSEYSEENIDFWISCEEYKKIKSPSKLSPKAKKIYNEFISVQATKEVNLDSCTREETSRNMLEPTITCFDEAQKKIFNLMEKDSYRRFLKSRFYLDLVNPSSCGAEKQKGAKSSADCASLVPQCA
MrgX1 antagonist = antagonists of human MrgX1 receptor; Q96LB2; MRGX1-HEK293 calcium flux, Fluo-4, BAM8-22 antagonism; stronger effect = lower value; B-score at 10 µM; 310,000 compounds, 1.3% hits; AID 588676;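 active means calcium-response B-score plate-corrected more than 3 library SD below zero, starting fluorescence within 5 deviations, no agonist response on first addition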;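 further: peak minus trough fluorescence over baseline after final BAM8-22 challenge near maximal dose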
MrgX1 allo act = allosterically activates human MrgX1 receptor signaling. 310,000 compounds, 0.63% hits. MrgX1-HEK293, Fluo-4 calcium flux, FDSS; stronger effect = higher value. Q96LB2. B-score at 10 µM;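 active means plate-corrected calcium response at least 3 library SD above typical, normal starting fluorescence, not activating the receptor alone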;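 further: compound read alongside a low EC10 to EC30 dose of BAM8-22 agonist; peak minus trough fluorescence over baseline measured at the second addition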
RGS4 act = potentiators or activators of RGS4; 310,000 compounds, 0.92% hits; HEK293 M3R/inducible RGS4, carbachol calcium flux Fluo4; stronger effect = lower value; B-score at 10 µM;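 active means B-score of the integrated calcium signal more than 4 SD below the library mean, with starting fluorescence not abnormally high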;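 further: negative B-score means reduced calcium response which marks RGS4 activation or potentiation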
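System: HEK293 FlpIn-TREx cells, stable M3R, doxycycline-inducible RGS4. Timing: overnight RGS4 induction, 30 min dye load 37 °C, 20 min compound RT. Also added: carbachol, ECmax concentration. Measured by: Fluo4 fluorescence kinetic imaging of calcium. Evaluation: integrated calcium ratio converted to B score.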
Of the large screens only hits and unclear results are named; the others gave an inactive call.

N/C(Cn1cncn1)=N\NC(=O)c1ccc(Cl)cc1Cl	MrgX1 antagonist -4.5
O=Cc1cc2ccccc2nc1SCCCF	MrgX1 antagonist -5.8
CCSc1nc2c(c(=O)[nH]1)C(c1ccncc1)C(C(=O)OC(C)C)=C(C)N2 (configuration not stated)	none
CCOC(=O)C1=C(CCl)NC(=O)NC1c1ccc2c(c1)OCO2 (configuration not stated)	none
Cc1cc(C)n2nc(C(=O)OCC(=O)c3c[nH]c4ccccc34)nc2n1	MrgX1 antagonist -5.5
Cc1ccccc1CN(C)C(C)C(=O)NCc1ccccc1 (configuration not stated)	none
CCOC(=O)c1c(CN(C)C)n(-c2ccc(C)cc2)c2cc(Br)c(O)cc12	none
C=CCNC(=O)C(=O)c1c(-c2ccccc2)[nH]c2ccccc12	none
CCc1noc(C)c1C(=O)N1CCCC(CCC(=O)NCc2cccc(OC)c2)C1 (configuration not stated)	MrgX1 antagonist -6.47
CCN1CCN(S(=O)(=O)c2ccc(Oc3ccccc3OC)cc2)CC1	none
Cn1c(=O)[nH]c(=O)c2c1nc(SCC(O)CO)n2Cc1ccccc1Cl (configuration not stated)	none
Cc1ccc2nc(/C(C#N)=C/c3ccc(O)c(O)c3)[nH]c2c1	MrgX1 agonist 35
O=C(C1=COCCO1)N1CCN(S(=O)(=O)c2cccc(Cl)c2Cl)CC1	MrgX1 antagonist -5.7
O=C(/C=C/c1ccc([N+](=O)[O-])cc1)OCC(=O)N1c2ccccc2Sc2ccccc21	RGS4 act -8.25
CC1CCC(C(C)C)C(OC(=O)CSc2nnc(N)s2)C1 (configuration not stated)	none
O=C(O/N=C1/CCSc2ccccc21)c1ccccc1	MrgX1 allo act 8.9
O=C(NN1C(=O)/C(=C/c2ccc(O)c(O)c2)SC1=S)c1ccccc1	MrgX1 agonist 32
O=C1/C(=C/C=C/c2ccccc2)Oc2c1ccc(O)c2CN1CCN(CCO)CC1	MrgX1 antagonist -5.7
COc1ccc(C(CNC(=O)c2cccc(S(=O)(=O)Nc3ccc(C)cc3)c2)N2CCOCC2)cc1 (configuration not stated)	none
O=C(CNC(=O)C(c1ccccc1)c1ccccc1)N/N=C\c1cccc(O)c1	none
COc1ccccc1NC(=O)c1ccc(NC(=O)CSc2ncn[nH]2)cc1	none
Cc1cccc(NC(=O)CSc2nnc3ccc(-c4ccccn4)nn23)c1	none
CCOC(=O)C1=NN(C(=O)c2ccccc2)C(O)(c2ccc(C)cc2)C1 (configuration not stated)	none
CCOc1cc(/C=N/NC(=O)c2ccncc2)ccc1OC(=O)c1ccco1	none
CCCCN(CCCNC(=O)c1c(C)cc(=O)oc1C)c1ccccc1	MrgX1 antagonist -7.9
CCOc1cc(/C=C2\SC(=S)N(NC(=O)c3cccnc3)C2=O)ccc1O	MrgX1 antagonist -5.85
O=C(Nc1ccc(CN2CCCCC2)cc1)c1cc(Br)ccc1Cl	MrgX1 antagonist -5.52
COc1cc(/C=C2/C(=N)N3C(=NC2=O)SN=C3S(C)(=O)=O)ccc1OC(=O)c1ccco1	MrgX1 allo act 18
CCCOc1ccc(C(=O)NCc2ccco2)cc1	none
COc1ccccc1N=c1oc2cc(O)ccc2cc1C(N)=O	none
COc1ccccc1NS(=O)(=O)c1cc(C(=O)NCC(c2ccco2)N(C)C)ccc1C (configuration not stated)	none
CC1(C)C2CC[C@]3(C)C(CC=C4[C@@H]5C[C@@](C)(CO)[C@@H](O)C[C@]5(C(=O)O)CC[C@]43C)[C@@]2(C)CC[C@@H]1O (some centres not stated)	none
O=C1NC2(CCCc3ccccc32)C(=O)N1CCOc1ccc(Br)cc1 (configuration not stated)	none
Cn1cc(/C=N/n2cnc3sc4c(c3c2=O)CCCC4)c2ccccc21	none
O=c1c2ccccc2c(/C=N/NS(=O)(=O)c2ccccc2)c(O)n1-c1ccccn1	MrgX1 agonist 52
CCn1c(COc2ccc(C(C)C)cc2)nnc1SCC(=O)Nc1nccs1	MrgX1 antagonist -7.6
CC(Oc1ccc(Cl)cc1Cl)c1nc(-c2ccc(NC(=O)c3ccncc3)cc2)no1 (configuration not stated)	MrgX1 antagonist -5.25
CCOc1ccc(C(=O)NCC(=O)N2CCN(C/C=C/c3ccccc3)CC2)cc1OCC	RGS4 act -7.2
CCN(C(=O)COC(=O)/C(C#N)=C/c1ccc(OC)cc1)C1CCS(=O)(=O)C1 (configuration not stated)	none
CCC1=NN2C(=N)/C(=C\c3ccc(OCCOc4ccc(NC(C)=O)cc4)c(OC)c3)C(=O)N=C2S1	none

Screens (PubChem BioAssay)
